MBD2 DNA inh: inhibitors of MBD2 binding to methylated DNA, primary screen, biochemical, TR-FRET, DNA-binding domain, human | Methyl-CpG-binding domain protein 2 (Homo sapiens), Q9UBB5 | MBD2 binding to methylated oligonucleotide | inhibition, % at 4.4 µM | hit rate 0.31% among 370,000; in the data active = inhibition above about 13%
Target sequence (Q9UBB5 whole entry, looked up, the tested form may be a part): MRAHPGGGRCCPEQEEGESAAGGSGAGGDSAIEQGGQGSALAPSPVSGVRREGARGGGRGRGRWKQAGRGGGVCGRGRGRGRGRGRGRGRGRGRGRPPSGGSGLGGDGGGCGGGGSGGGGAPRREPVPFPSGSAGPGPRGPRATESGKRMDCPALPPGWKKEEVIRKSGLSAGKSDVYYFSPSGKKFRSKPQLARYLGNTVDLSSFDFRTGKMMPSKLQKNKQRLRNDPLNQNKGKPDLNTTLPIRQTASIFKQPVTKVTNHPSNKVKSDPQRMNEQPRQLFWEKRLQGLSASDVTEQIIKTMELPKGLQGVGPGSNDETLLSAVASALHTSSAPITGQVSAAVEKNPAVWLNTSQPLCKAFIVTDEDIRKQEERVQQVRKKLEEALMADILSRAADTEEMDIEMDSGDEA
ASAP1 inh: inhibitors of human ASAP1 ArfGAP activity, primary screen, biochemical, fluorescence polarization; Arf-GAP with SH3 domain, ANK repeat and PH domain-containing protein 1 (Homo sapiens), …; ASAP1-stimulated ARF1 GTP hydrolysis, GDP FP detection; inhibition, % at 16.5 µM; hit rate 0.19% among 360,000; in the data active = inhibition above about 25%;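 note: 0% = vehicle with enzyme and substrate and 100% = no enzyme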
UHRF1 MBD2 ctr: UHRF1 methylated DNA binding inhibitors, primary screen, counter-screen for MBD2 inhibitor project, biochemical, TR-FRET, human UHRF1, single concentration; E3 ubiquitin-protein ligase UHRF1 (Homo sapiens), Q96T88; UHRF1 binding to methylated oligo; inhibition, % at 4.4 µM; hit rate 0.75% among 370,000; AID 687016, 2013; in the data active = inhibition above about 21%;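 note: UHRF1 SRA domain binding a hemimethylated CpG hairpin DNA probe; 0% = median of test compound wells and 100% = reference inhibitor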
TCR-CD3 inh: inhibitors of human TCR-CD3 interaction, primary screen, biochemical, fluorescence, TAMRA-labeled TCR probe. T-cell receptor (TCR). hit rate 0.37% among 360,000. inhibition, % at 9.4 µM; in the data active = inhibition above about 19%;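 note: recombinant mutant TCR 2C K166C tagged with TAMRA read by polarization; 0% = receptor in buffer alone and 100% = receptor with positive control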
LEDGF integ inh: blockers of LEDGF/p75-dependent integrase strand transfer – biochemical, TR-FRET, high throughput, primary screen; HIV-1 integrase (with human LEDGF/p75); TR-FRET IN-LEDGF/p75 DNA integration, Eu/Cy5; inhibition, % at 3.7 µM; hit rate 0.64% among 370,000; AID 743269, 2014;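 active = inhibition above the screen-wide mean plus 3 SD, cut at about 13% in these data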;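 note: signal is the Cy5 over europium emission ratio at 671 and 618 nm; 0% = plate median of compound wells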
ARFGAP1 inhibitor: inhibitors of rat ARFGAP1 GAP activity, primary screen, biochemical, fluorescence polarization, GDP tracer | inhibition, % at 16.5 µM | hit rate 0.26% among 360,000 | Arfgap1-stimulated ARF1 GTP hydrolysis, GDP FP detection | ADP-ribosylation factor GTPase-activating protein 1 (Rattus norvegicus), Q62848;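 active = inhibition above a per-plate limit, mean inhibition of low control wells plus 3 SD, cut at about 25% in these data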;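 note: 0% = DMSO wells with enzyme and 100% = wells lacking Arfgap1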
Target sequence (Q62848 1-136 limits assumed): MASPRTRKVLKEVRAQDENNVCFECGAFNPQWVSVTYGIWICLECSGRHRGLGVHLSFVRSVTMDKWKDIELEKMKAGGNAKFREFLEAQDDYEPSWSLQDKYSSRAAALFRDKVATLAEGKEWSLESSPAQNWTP
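Material: rat Arfgap1 catalytic domain, aa 1-136; also added: human ARF1(Δ1-17)-GTP substrate; compound dosing: one concentration, 16.5 µM, DMSO 1.26%; incubation: GTP hydrolysis reaction 2 h at 25 °C; measured by: Tracer-displacement fluorescence polarization with EDTA stop, 620/688 nm; evaluation: % inhibition from polarization; repeats: one replicate per compound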
UHRF1 DNA bind: UHRF1 methylated DNA binding inhibitors, counter-screen for MBD2 inhibitor project, biochemical, TR-FRET, human UHRF1; shares compounds with MBD2 DNA inh; UHRF1 binding to methylated oligonucleotide; inhibition, % at 4.4 µM; hit rate 25% among 1,000; AID 720530, 2013; in the data active = inhibition above about 21%;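 note: UHRF1 SRA domain binding a labeled hemimethylated CpG hairpin DNA; 0% = vehicle only and 100% = reference inhibitor with vehicle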
MBD2 confirm: inhibitors of MBD2 binding to methylated DNA, confirmation, biochemical, TR-FRET, DNA-binding domain, human | hit rate 26% among 1,000 | AID 720531, 2013 | inhibition, % at 4.4 µM | TR-FRET MBD2-DBD binding to methylated oligonucleotide | shares compounds with MBD2 DNA inh
IN multimer up: HIV-1 IN multimer formation enhancers, counter-screen for LEDGF/p75 integration inhibitor project, biochemical, TR-FRET; hit rate 17% among 2,000; shares compounds with LEDGF integ inh; TR-FRET HIV-1 integrase multimerization; activation, % at 7.7 µM; in the data active = activation above about 8.9%
TR-FRET interf: TR-FRET optical interference artefacts, confirmation, artefact control for LEDGF/p75-dependent integration inhibitor project, biochemical, HIV-1 IN multimerization | inhibition, % at 7.7 µM | TR-FRET optical interference counterscreen | AID 1053135, 2014 | shares compounds with LEDGF integ inh | 2,000 tested, under 10 active;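 active = inhibition above the mean over all tested compounds plus 3 SD, which no compound reached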;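 note: 0% = integrase with antibodies and DMSO and 100% = antibodies without integrase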
IN-LEDGF confirm: inhibitors of HIV-1 IN-LEDGF/p75 DNA integration, confirmation, biochemical, TR-FRET | TR-FRET LEDGF/p75-dependent HIV-1 integration | AID 1053136, 2014 | shares compounds with LEDGF integ inh | hit rate 36% among 2,000 | inhibition, % at 3.7 µM
Starred values were filed as active, the others as inactive; x = no result given. The list is not random: actives were taken first. Their share in the collection is about 2%. Cut-off read from the data, not from the text of the source, unless noted: active = inhibition above about 14%; inactive = the rest.

SMILES | MBD2 DNA inh | ASAP1 inh | UHRF1 MBD2 ctr | TCR-CD3 inh | LEDGF integ inh | ARFGAP1 inhibitor | IN multimer up | TR-FRET interf | IN-LEDGF confirm | others
COc1ccc(CN2CCCCC2c2cccnc2)cc1C (centres undefined) | -5 | 2 | 1 | 4 | -1 | -2 | x | x | x
CCCCCCN=Cc1c(O)n(C)c(=O)n(C)c1=O | -5 | 0 | 0 | -2 | 0 | 3 | x | x | x
CC(c1ccccc1)n1cc(C(=O)NC2CCCC2)nn1 (centres undefined) | -7 | x | -3 | x | 0 | x | x | x | x
C=CCNC(=O)c1c(N)n(Cc2ccco2)c2nc3ccccc3nc12 | -6 | -3 | -10 | 10 | 5 | -8 | x | x | x
CCCCn1c(NC(=O)c2ccc(Br)o2)c(C(=O)OCC)c2nc3ccccc3nc21 | -4 | 12 | 4 | 5 | 17* | 12 | -1 | 3 | 69*
O=P1(c2ccccc2)CC=CC1 | 1 | 8 | 1 | -2 | 3 | -4 | x | x | x
C[C@]12CCC3C(CC[C@H]4C[C@H](N)CC[C@]34C)C1CC[C@H]2O (some centres undefined) | -2 | 4 | 1 | -5 | 21* | -7 | -3 | 15 | -1
CCOC(=O)c1c(N)n(CCN2CCCCC2)c2nc3ccccc3nc12 | -3 | 3 | -5 | 1 | -2 | 3 | x | x | x
C=CCn1c(O)c(C=Nc2ccc(N(CC)CC)cc2)c(=O)[nH]c1=O | -2 | 10 | 1 | 16 | 30* | 4 | 2 | -9 | -1
Cc1cc(/C=C2\C(=O)NC(=O)N(c3ccccc3F)C2=O)c(C)n1-c1cc(C(=O)O)cc(C(=O)O)c1 | 9 | 5 | 52* | 3 | 40* | 2 | 14* | -72 | 39*
CN(C(=O)CNC(=O)OCc1ccccc1)c1ccc(Br)cc1C(=O)c1ccccc1Cl | -4 | -10 | 0 | 7 | -1 | 1 | x | x | x
O=C(Cc1c(-c2ccccc2)nc2ccc(Br)cn12)N1CCCC1 | 6 | 1 | 19 | -3 | 2 | 9 | x | x | x
O=[N+]([O-])c1ccc(N2CCOCC2)c2c1no[n+]2[O-] | -17 | 2 | -17 | 5 | 14* | 14 | 2 | -6 | 12
Cc1ccc(Cn2cc(C=O)c3ccccc32)cc1 | -4 | 0 | -1 | 4 | 2 | -4 | x | x | x
Cc1ccc(N2C(=O)NC(=O)/C(=C/c3ccoc3)C2=O)cc1 | 33* | 0 | 63* | 17 | 30* | -5 | 9.2* | -46 | 57* | UHRF1 DNA bind=86*;MBD2 confirm=54*
Cc1cc(C)nc(/N=C(\N)c2c(O)[nH]c(=O)[nH]c2=O)n1 | -2 | 14 | 1 | 7 | 0 | -7 | x | x | x
O=C(O)Cn1cc(/C=C2\C(=O)NC(=O)N(Cc3ccco3)C2=O)c2ccccc21 | 25* | 4 | 85* | 2 | 86* | -8 | x | x | x | UHRF1 DNA bind=56*;MBD2 confirm=18*
C=CCN1CC[C@]23c4c5ccc(O)c4OC2C(=O)CC[C@@]3(O)C1C5 (some centres undefined) | -3 | -1 | 0 | -5 | -1 | -4 | x | x | x
Cc1cc(/C=C2/C(=O)NC(=O)N(Cc3ccco3)C2=O)c(C)n1-c1ccccc1O | -6 | 1 | 9 | 7 | 26* | 2 | 1 | -3 | -3
Cc1ccccc1-n1c(O)c(C=Nc2ccc(N(C)C)cc2)c(=O)[nH]c1=O | -4 | 8 | 2 | 15 | 19* | -7 | 5 | -26 | -12
NCC(O)c1cc(O)c(O)cc1F (centres undefined) | 14* | -15 | 27* | 15 | 49* | -5 | 12* | -61 | -5 | UHRF1 DNA bind=14;MBD2 confirm=4
CCC(C)NC(=O)c1c(N)n(CC2CCCO2)c2nc3ccccc3nc12 (centres undefined) | 4 | 16 | 12 | -4 | 19* | 18 | 0 | 1 | -1
Cc1cc(O)c2c(c1)C(=O)[C@@]13C(=C2O)C(=O)[C@H]2C(O)[C@@H]1[C@H]1C(O)[C@@H]3C(=O)C3=C(O)c4c(O)cc(C)cc4C(=O)[C@@]312 (some centres undefined) | 5 | x | 11 | x | 8 | x | x | x | x
Cc1ccc(OP(=O)(NCc2ccccc2)Oc2ccc(C)cc2)cc1 | 5 | 8 | 23* | -1 | 2 | 3 | x | x | x
CC(C)(C)OC(=O)c1c(N)n(Cc2ccco2)c2nc3ccccc3nc12 | -7 | -1 | 10 | -5 | 35* | 8 | 2 | -5 | -5
Cc1ccc(NP(=O)(Oc2ccccc2)Oc2ccccc2)cc1 | -5 | 8 | -1 | 10 | -2 | 5 | x | x | x
N/C(=N\N=C/c1ccc(-c2ccc(O)c(C(=O)O)c2)o1)N[N+](=O)[O-] | 48* | 2 | 82* | 17 | 30* | 1 | 35* | -125 | 25* | UHRF1 DNA bind=55*;MBD2 confirm=18*
COc1ccc(-c2ccc3c(c2)CN(CC(C)C)Cc2cnnn2-3)cc1 | -6 | 7 | 1 | -1 | 3 | -8 | x | x | x
